Assay results reported in ChEMBL document CHEMBL4680332, “Lead optimization of 2-hydroxymethyl imidazoles as non-hydroxamate LpxC inhibitors: Discovery of TP0586532” (Bioorg Med Chem, 2021).
Converted amounts (≈) assume the structure as drawn.

Legend:
[1] = Inhibition of Escherichia coli LpxC using DP-3-0-(R-3-hydroxymyristoy1)-N-acetylglucosamine as substrate incubated for 120 mins by fluorescamine assay
Escherichia coli = test: Antibacterial activity against Escherichia coli ATCC 25922 by CLSI based broth microdilution method; format: functional
How it was run: (§1)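 Broth microdilution MIC per CLSI method; E. coli ATCC 25922 and K. pneumoniae ATCC 13883.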

Klebsiella pneumoniae [2] = test: Antibacterial activity against Klebsiella pneumonia ATCC 13883 by CLSI based broth microdilution method; format: functional; how it was run: as §1
[3] = Protein binding in human serum at 1 ug/ml incubated for 4 hrs by LC-MS/MS analysis; format: ADME, cell-free; conditions: at 1 µg/mL, read-out: PB (converted)
How it was run: (§2)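 Equilibrium dialysis at 1 µg/mL final in pooled male ICR mouse serum or human volunteer serum (no anticoagulant). Dialyzed against 50 mM sodium phosphate buffer at 37 °C for 4 h (5% CO2, MWCO 12000–14000). Compound on each side measured by LC-MS/MS; binding % = (Cs−Cb)/Cs×100.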

[4] = Protein binding in ICR mouse serum at 1 ug/ml incubated for 4 hrs by LC-MS/MS analysis; format: ADME, cell-free; conditions: at 1 µg/mL, read-out: PB (converted); how it was run: as §2
Klebsiella pneumoniae [5] = test: In vivo antibacterial activity against Klebsiella pneumonia ATCC BAA-2343 infected in ICR mouse assessed as reduction in bacterial burden in lung at 50 mg/kg, sc administered after 2 hrs of infection and measured after 26 hrs of infection; format: functional; conditions: time 24 hrs
How it was run: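 Female ICR mice (5 weeks) made neutropenic with cyclophosphamide ip, 150 and 100 mg/kg at days −4 and −1. Intranasal inoculation with 1.5–1.9 × 10^6 CFU. Compound in 10w/v% HP-β-CD given sc 2 h post-infection (n = 5). Lung viable counts at 2 h (control) and 26 h; mean log change versus start of therapy.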

[6] = Toxicity in iv dosed ICR mouse assessed as maximum tolerated dose; format: organism-based; conditions: in vivo
How it was run: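 Exploratory MTD study in male ICR mice (n = 2): a single intravenous tail-vein injection at dose levels of up to 200 mg/kg.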

[7] = Cardiotoxicity in iv dosed Hartley guinea pig assessed as increase in QT prolongation measured after 30 mins; format: toxicity, organism-based, Cavia porcellus; conditions: in vivo, 0.5 h
How it was run: (§3)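 Guinea pigs (6–7 weeks) anesthetized with pentobarbital 60 mg/kg ip, then infused iv at 8 mg/kg/h; ventilated at 15 mL/kg, 60/min. Vehicle (11w/v% SBE-β-CD, pH4) or compound infused via jugular vein for 30 min. Carotid arterial pressure and ECG recorded; QT corrected by Bazett. Heart rate, QTc, SBP and DBP expressed as change from baseline.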

[8] = Cardiotoxicity in iv dosed Hartley guinea pig assessed as decrease in heart rate measured after 30 mins; format: toxicity, organism-based, Cavia porcellus; conditions: in vivo, 0.5 h; how it was run: as §3
[9] = Cardiotoxicity in Hartley guinea pig assessed as decrease in blood pressure at 150 mg/kg, iv measured after 30 mins; format: toxicity, organism-based, Cavia porcellus; conditions: in vivo, 0.5 h; how it was run: as §3
[10] = biological target: Voltage-gated inwardly rectifying potassium channel KCNH2 (Homo sapiens, UniProt Q12809); test: Inhibition of human ERG expressed in CHO cells by whole cell Q-patch clamp assay; format: cell-based
[11] = Genotoxicity in mouse lymphoma cell; format: toxicity; conditions: lymphoma cell line
[12] = Toxicity in iv dosed cynomolgus monkey assessed as maximum tolerated dose administered for 14 days; format: organism-based, Macaca fascicularis; conditions: in vivo, time 14 day
How it was run: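 Three-year-old female cynomolgus monkeys were dosed intravenously for 14 days as a 30-min infusion via the saphenous vein. MTD was assessed under repeated dosing.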

[13] = Toxicity in iv dosed Sprague-Dawley rat assessed as maximum tolerated dose administered for 4 days; format: organism-based; conditions: in vivo, time 4 day
How it was run: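 Six-week-old male and female Sprague Dawley rats received intravenous bolus doses via the tail vein for 4 days. MTD was assessed under repeated dosing.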

[14] = Plasma concentration in Hartley guinea pig at 150 mg/kg, iv measured after 30 mins by LC-MS/MS analysis; format: ADME, organism-based, Cavia porcellus
How it was run: (§4)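 Anesthetized guinea pigs received a 30-min iv infusion. Blood was taken at the end of infusion and centrifuged, and plasma concentration (C30min) was measured by LC-MS/MS.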

[15] = Free plasma concentration in Hartley guinea pig serum assessed as fraction unbound at 150 mg/kg, iv measured after 30 mins by LC-MS/MS analysis; format: ADME, organism-based, Cavia porcellus; conditions: in vivo, 0.5 h
How it was run: (§5)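 Unbound plasma concentration at end of 30-min iv infusion in anesthetized guinea pigs: LC-MS/MS plasma C30min multiplied by fraction unbound, with plasma fu assumed equal to serum fu (equilibrium dialysis, 500 µg/mL in guinea pig serum).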

Klebsiella pneumoniae [16] = test: In vivo antibacterial activity against Klebsiella pneumonia 4102 infected in ICR mouse assessed as mouse survival rate at 25 mg/kg, sc administered once after 1 hr of infection and observed for 7 days relative to control; format: functional; conditions: time 7 day
How it was run: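 Four-week-old male ICR mice given K. pneumoniae 4102 intraperitoneally (3.8–5.5 × 10^6 CFU/mouse) in 0.5 mL suspension with 3w/v% mucin. Compound in 10w/v% HP-β-CD, single subcutaneous dose 1 h post-inoculation (n = 6). Survival followed for 7 days.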

[17] = Cardiotoxicity in iv dosed Hartley guinea pig assessed as decrease in blood pressure measured after 30 mins; format: toxicity, organism-based, Cavia porcellus; conditions: in vivo, 0.5 h; how it was run: as §3
[18] = Plasma concentration in Hartley guinea pig at 180 mg/kg, iv measured after 30 mins by LC-MS/MS analysis; format: ADME, organism-based, Cavia porcellus; how it was run: as §4
[19] = Free plasma concentration in Hartley guinea pig serum assessed as fraction unbound at 180 mg/kg, iv measured after 30 mins by LC-MS/MS analysis; format: ADME, organism-based, Cavia porcellus; conditions: in vivo, 0.5 h; how it was run: as §5
[20] = Plasma concentration in Hartley guinea pig at 135 mg/kg, iv measured after 30 mins by LC-MS/MS analysis; format: ADME, organism-based, Cavia porcellus; how it was run: as §4
[21] = Free plasma concentration in Hartley guinea pig serum assessed as fraction unbound at 135 mg/kg, iv measured after 30 mins by LC-MS/MS analysis; format: ADME, organism-based, Cavia porcellus; conditions: in vivo, 0.5 h; how it was run: as §5
[22] = Plasma concentration in Hartley guinea pig at 60 mg/kg, iv measured after 30 mins by LC-MS/MS analysis; format: ADME, organism-based, Cavia porcellus; how it was run: as §4
[23] = Free plasma concentration in Hartley guinea pig serum assessed as fraction unbound at 60 mg/kg, iv measured after 30 mins by LC-MS/MS analysis; format: ADME, organism-based, Cavia porcellus; conditions: in vivo, 0.5 h; how it was run: as §5
[24] = in the assay text read “LCMS assay” for “fluorescamine assay”

Sequence of Voltage-gated inwardly rectifying potassium channel KCNH2 (Q12809 whole entry): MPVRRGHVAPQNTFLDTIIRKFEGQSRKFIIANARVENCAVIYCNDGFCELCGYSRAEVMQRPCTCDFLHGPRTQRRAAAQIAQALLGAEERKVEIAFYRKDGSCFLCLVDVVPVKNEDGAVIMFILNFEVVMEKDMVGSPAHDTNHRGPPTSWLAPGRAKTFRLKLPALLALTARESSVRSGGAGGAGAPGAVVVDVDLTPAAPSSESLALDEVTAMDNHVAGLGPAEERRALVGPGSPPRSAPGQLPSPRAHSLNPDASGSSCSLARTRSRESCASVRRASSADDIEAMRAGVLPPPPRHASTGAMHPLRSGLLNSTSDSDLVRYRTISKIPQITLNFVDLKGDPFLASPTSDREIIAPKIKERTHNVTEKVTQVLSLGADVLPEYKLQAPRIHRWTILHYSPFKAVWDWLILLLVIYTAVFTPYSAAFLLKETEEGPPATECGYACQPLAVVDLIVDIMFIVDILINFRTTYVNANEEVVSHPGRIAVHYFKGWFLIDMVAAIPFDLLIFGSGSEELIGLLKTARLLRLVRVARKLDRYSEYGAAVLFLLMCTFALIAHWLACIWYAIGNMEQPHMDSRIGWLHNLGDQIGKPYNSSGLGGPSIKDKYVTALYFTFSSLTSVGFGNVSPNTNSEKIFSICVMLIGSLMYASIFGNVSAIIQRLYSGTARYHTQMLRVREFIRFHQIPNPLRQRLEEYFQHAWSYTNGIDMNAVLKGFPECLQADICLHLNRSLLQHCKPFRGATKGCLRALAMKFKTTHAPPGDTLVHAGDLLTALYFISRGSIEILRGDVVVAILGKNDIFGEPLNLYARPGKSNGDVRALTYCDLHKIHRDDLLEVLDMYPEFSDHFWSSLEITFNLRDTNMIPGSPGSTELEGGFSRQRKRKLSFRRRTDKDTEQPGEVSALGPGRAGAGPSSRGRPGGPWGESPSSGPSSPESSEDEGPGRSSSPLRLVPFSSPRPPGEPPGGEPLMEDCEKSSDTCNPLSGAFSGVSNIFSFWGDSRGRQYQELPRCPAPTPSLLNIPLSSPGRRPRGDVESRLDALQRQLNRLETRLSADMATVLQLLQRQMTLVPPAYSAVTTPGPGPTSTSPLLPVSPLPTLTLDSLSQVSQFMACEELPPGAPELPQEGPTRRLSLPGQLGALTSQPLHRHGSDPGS

| Structure (SMILES) | IC50 [1] [µM] | MIC (Escherichia coli) [µg/mL] | MIC (Klebsiella pneumoniae [2]) [µg/mL] | fraction unbound at 4 h, 1 ug/ml [3] | fraction unbound at 4 h, 1 ug/ml [4] | Activity (Klebsiella pneumoniae [5]) [log10CFU] | MTD [6] [mg/kg] | IC50 [1, 24] [µM] | further results |
| --- | --- | --- | --- | --- | --- | --- | --- | --- | --- |
| C[C@H](O)c1nccn1Cc1cc(-c2ccc(C#C[C@@H]3[C@H]4CN(CCCC(=O)O)C[C@@H]34)cc2)on1 | 0.101 | 2 (≈ 4.34 µM) | 4 (≈ 8.69 µM) | 0.223 | 0.241 | -1.63 | ≥ 200 | – | Activity [7]: Non-Toxic; Activity [8]: Non-Toxic; Activity [9]: Non-Toxic; IC50 [10]: > 1000 µM; Activity [11]: Non-Toxic; MTD at 336 h [12]: > 400 mg/kg; MTD at 96 h [13]: 400 mg/kg; concentration at 0.5 h [14]: 378 µg/mL; Cp(f) [15]: 87.3 µg/mL |
| C[C@H](O)c1nccn1Cc1cc(C#Cc2ccc(OC3CN(CCCO)C3)cc2)on1 | 0.378 | 2 (≈ 4.73 µM) | 8 (≈ 18.9 µM) | 0.261 | 0.165 | – | – | – | – |
| C[C@H](O)c1nccn1Cc1cc(-c2ccc(C#CC34CC(N)(C3)C4)cc2)on1 | – | 0.25 (≈ 0.668 µM) | 0.5 (≈ 1.34 µM) | 0.027 | 0.034 | – | – | 0.049 | Activity (Klebsiella pneumoniae [16]): 0% |
| C[C@H](O)c1nccn1Cc1cc(-c2ccc(C#CC3(N)CC3)cc2)no1 | – | 1 (≈ 2.87 µM) | 4 (≈ 11.5 µM) | 0.115 | 0.15 | – | – | 0.193 | – |
| COCC(O)CN1C[C@@H]2[C@@H](C#Cc3ccc(-c4cc(Cn5ccnc5[C@H](C)O)no4)cc3)[C@@H]2C1 (mixture of isomers) | 0.071 | 0.5 | 0.5 | 0.065 | 0.082 | – | – | – | Activity (Klebsiella pneumoniae [16]): 33% |
| C[C@H](O)c1nccn1Cc1cc(-c2ccc(C#C[C@H]3C[C@H](O)C3)cc2)on1 | 0.015 | 0.12 (≈ 0.33 µM) | 0.25 (≈ 0.688 µM) | 0.017 | 0.035 | – | – | – | Activity (Klebsiella pneumoniae [16]): 0% |
| C[C@H](O)c1nccn1Cc1cc(-c2ccc(C#C[C@@H]3[C@H]4CN(C=O)C[C@@H]34)cc2)on1 | 0.039 | 1 (≈ 2.48 µM) | 2 (≈ 4.97 µM) | 0.095 | 0.09 | -2.84 | 100 | – | – |
| C[C@H](O)c1nccn1[C@H](CN)c1cc(-c2ccc(C#CC3(N)CC3)cc2)on1 | – | 2 (≈ 5.3 µM) | 8 (≈ 21.2 µM) | – | – | – | – | 0.282 | – |
| C[C@H](O)c1nccn1[C@H](CN)c1cc(-c2ccc(C#C[C@@H]3[C@H]4CN(CCCC(=O)O)C[C@@H]34)cc2)on1 | – | 4 (≈ 8.17 µM) | 16 (≈ 32.7 µM) | – | – | – | – | – | – |
| C[C@H](O)c1nccn1Cc1cc(-c2ccc(C#CCCCO)cc2)on1 | 0.051 | 1 (≈ 2.85 µM) | 2 (≈ 5.69 µM) | 0.031 | 0.049 | – | – | – | – |
| C[C@H](O)c1nccn1[C@H](CN)c1cc(-c2ccc(C#CC34CC(N)(C3)C4)cc2)on1 | – | 0.5 (≈ 1.24 µM) | 2 (≈ 4.96 µM) | 0.103 | 0.084 | -2.48 | 100 | 0.279 | – |
| C[C@H](O)c1nccn1[C@H](CN)c1cc(-c2ccc(C#C[C@@H]3[C@H]4CN(C=O)C[C@@H]34)cc2)on1 | – | 1 (≈ 2.32 µM) | 2 (≈ 4.64 µM) | 0.275 | 0.18 | -2.47 | ≥ 200 | – | Activity [7]: Toxic; Activity [8]: Toxic; Activity [17]: Toxic; concentration at 0.5 h [18]: 233 µg/mL; Cp(f) [19]: 59.4 µg/mL |
| C[C@H](O)c1nccn1Cc1cc(-c2ccc(C#CC3(N)CC3)cc2)on1 | – | 0.5 (≈ 1.44 µM) | 1 (≈ 2.87 µM) | 0.07 | 0.099 | – | – | 0.046 | Activity (Klebsiella pneumoniae [16]): 67% |
| C[C@H](O)CN1C[C@@H]2[C@@H](C#Cc3ccc(-c4cc([C@@H](CN)n5ccnc5[C@H](C)O)no4)cc3)[C@@H]2C1 | – | 1 (≈ 2.17 µM) | 4 (≈ 8.67 µM) | 0.212 | 0.151 | -1.19 | ≥ 200 | – | Activity [7]: Toxic; Activity [8]: Toxic; Activity [17]: Toxic; concentration at 0.5 h [20]: 132 µg/mL; Cp(f) [21]: 36 µg/mL |
| C[C@H](O)c1nccn1Cc1cc(-c2ccc(C#CC34CC(N)(C3)C4)cc2)no1 | – | 0.5 (≈ 1.34 µM) | 2 (≈ 5.34 µM) | 0.035 | 0.069 | – | – | 0.065 | – |
| COCC(O)CN1C[C@@H]2[C@@H](C#Cc3ccc(-c4cc(Cn5ccnc5[C@H](C)O)on4)cc3)[C@@H]2C1 (mixture of isomers) | 0.097 | 0.5 | 0.5 | 0.076 | 0.077 | – | – | – | Activity (Klebsiella pneumoniae [16]): 17% |
| C[C@H](O)c1nccn1Cc1cc(C#Cc2ccc(CCCO)cc2)on1 | 0.031 | 0.5 (≈ 1.42 µM) | 2 (≈ 5.69 µM) | < 0.005 | < 0.005 | – | – | – | – |
| COCCN1CCN(c2ccc(C#Cc3cc(Cn4ccnc4[C@H](C)O)no3)cc2)CC1 | 0.071 | 0.25 (≈ 0.574 µM) | 0.5 (≈ 1.15 µM) | 0.09 | 0.083 | – | – | – | – |
| C[C@H](O)c1nccn1[C@H](CN)c1cc(-c2ccc(C#C[C@H]3C[C@H](O)C3)cc2)on1 | – | 0.25 (≈ 0.637 µM) | 1 (≈ 2.55 µM) | 0.074 | 0.07 | -1.99 | ≥ 200 | < 0.037 | Activity [7]: Toxic; Activity [8]: Toxic; Activity [17]: Toxic; concentration at 0.5 h [22]: 90.7 µg/mL; Cp(f) [23]: 15.6 µg/mL |
